Arrestin-AP2 inh: inhibitors of human beta-arrestin and AP2 interaction; FITC-arrestin peptide / GST-AP2 beads, flow cytometry; AP2 beta2 appendage carries R879A mutation; inhibition, % at 10 µM; 340,000 tested, 0.31% active; AID 504490;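 active means inhibition above a set limit, near 3 SD of compounds lacking own fluorescence, cut at about 54% in these data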;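 further: plate controls were DMSO wells for no effect and 5 µM unlabelled arrestin peptide for full effect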
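Measured by: flow cytometry, FL1 (488/535 nm); Material: AP2 appendage R879A on GSH beads; Evaluation: percent response; Timing: pre-incubation 12 min, peptide binding 1 h, room temperature; Also added: 50 nM FITC-arrestin peptide; Medium: PBS with 0.05% Tween 20 and 0.1% BSA.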
NRP1-CendR mod: NRP-1/CendR interaction modulation | O14786 | FAM-RPARPAR peptide binding to NRP-1, fluorescence polarization | inhibition, % at 25 µM | 360,000 tested, 0.85% active | AID 602438;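 active means inhibition or corrected inhibition above about 18%, plus a signal ratio from 0.5 to 1.5, limit read from the data, passing the limit was not always enough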
ADAM10 inh: inhibits human ADAM10; AID 720582; O14672; inhibition, % at 7 µM; recombinant ADAM10, EDANS/DABCYL FRET peptide cleavage, 3 h; 370,000 tested, 0.62% active;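 active means inhibition above a per-campaign cutoff equal to the mean of compounds falling between control-based bounds plus 3 SD, cut at about 20% in these data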;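 further: 0% = DMSO wells while the 100% control is not disclosed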
ADAM17 inh: inhibits human ADAM17; P78536; recombinant ADAM17, EDANS/DABCYL FRET peptide cleavage; inhibition, % at 6.95 µM; 370,000 tested, 0.83% active; AID 720648;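 active means inhibition above the mean of compounds lying between control limits plus 3 SD, set per campaign, cut at about 8.5% in these data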;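 further: 0% = DMSO-only wells as the low control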
FAS TE block: inhibitors of human fatty acid synthase thioesterase domain; P49327; recombinant FAS-TE, OMFH fluorogenic substrate, fluorescence endpoint; inhibition, % at 15 µM; 360,000 tested, 0.67% active; AID 602261;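 active means compounds whose normalised, plate-corrected inhibition of enzyme fluorescence in the single-dose primary screen is 50% or more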;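 further: 0% = DMSO with enzyme and 100% = substrate without enzyme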
CaV13 FRET inh: Disruptors of the CACNA1D IQ motif to Ca2+-dependent inactivation inhibitor domain association, primary screening, Förster resonance energy transfer in intact living …; HEK cells, CFP/YFP FRET ICDI-IQ, plate reader, 10 min; percent FRET-ratio fall versus neutral wells; inhibition, % at 12.3 µM; 340,000 tested, 0.098% active;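 active means mean replicate inhibition of at least 30% and at least 1% of replicates passing that level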;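 further: 0% = median of the neutral control wells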
Starred values were filed as active, the others as inactive. A selection: hits, their analogues and other compounds. The true share with any hit is near 2.9%.

O=C(O)c1ccccc1CSc1ccccn1 was read as Arrestin-AP2 inh -4.4, NRP1-CendR mod 39.7*, ADAM10 inh 7.7, ADAM17 inh -3.2, FAS TE block -8.3 and CaV13 FRET inh -4.1.
COc1ccccc1NC(=O)CSc1nc(O)cc(=O)n1-c1ccccc1OC was read as Arrestin-AP2 inh 14.6, NRP1-CendR mod 20.7, ADAM10 inh 20.8*, ADAM17 inh 3.0, FAS TE block -6.9 and CaV13 FRET inh -1.9.
COc1ccc2c(c1)[nH]c1c(=O)n(CCCN3CCOCC3)cnc12 was read as Arrestin-AP2 inh 13.1, NRP1-CendR mod -5.9, ADAM10 inh -2.9, ADAM17 inh -7.1, FAS TE block -1.1 and CaV13 FRET inh -4.7.
Screening OC(c1ccccc1)(c1ccccc1)C1CCN(CCCNc2ccccc2Br)CC1 returned ADAM10 inh 8.3 and ADAM17 inh 3.3.
C=CCn1c(=NC(=O)c2ccc(S(=O)(=O)N3CCCc4ccccc43)cc2)sc2cc(S(N)(=O)=O)ccc21 was read as Arrestin-AP2 inh -9.3, NRP1-CendR mod -4.7, ADAM10 inh -9.7, ADAM17 inh -0.8, FAS TE block 13.2 and CaV13 FRET inh -6.6.
Nc1ccc(N=Nc2ccccc2)cc1[N+](=O)[O-] was read as Arrestin-AP2 inh -12.1, NRP1-CendR mod 23.4*, ADAM10 inh 10.9, ADAM17 inh 2.5, FAS TE block 17.8 and CaV13 FRET inh -2.7.
NC(=O)C1CCCN1 (stereo not given) was read as Arrestin-AP2 inh -0.8, NRP1-CendR mod 21.9*, ADAM10 inh -2.9, ADAM17 inh -0.7, FAS TE block -7.5 and CaV13 FRET inh -4.7.
`CC(C)c1ccc(S(=O)(=O)N2CCN(C(=O)CN3C(=O)c4ccccc4C3=O)CC2)cc1` gave Arrestin-AP2 inh -1.8, NRP1-CendR mod 30.1*, ADAM10 inh -16.7, ADAM17 inh -3.6, FAS TE block 8.4 and CaV13 FRET inh -5.3.
Screening COc1ccccc1[C@@H]1C(c2cccc(Cl)c2)=NN(c2ccccc2)[C@H]1C(=O)N1CCOC1=O returned Arrestin-AP2 inh 22.4, NRP1-CendR mod -6.3 and FAS TE block 91.0*.
Screening CN(C(=O)COC(=O)c1ccc([N+](=O)[O-])cc1)c1ccccc1 returned Arrestin-AP2 inh -4.2, NRP1-CendR mod 15.1, ADAM10 inh 0.6, ADAM17 inh 0.0, FAS TE block 6.4 and CaV13 FRET inh -4.5.
For COc1ccc(Cc2c(-c3ccccc3)nc3c(C)cc(Br)cn23)c(C)c1 the results were NRP1-CendR mod -20.7, ADAM10 inh 1.4, ADAM17 inh -0.9, FAS TE block 15.4 and CaV13 FRET inh -11.3.
CC(C)COc1cccc(C(=O)N(C)CC(=O)Nc2cccc3ccccc23)c1 was read as Arrestin-AP2 inh -5.6, NRP1-CendR mod -17.4, ADAM10 inh -8.3, ADAM17 inh -1.2, FAS TE block 4.8 and CaV13 FRET inh -19.0.
CCOc1c2ccc(C(=O)NCCc3cccs3)cc2nn1CC was read as Arrestin-AP2 inh 0.1, NRP1-CendR mod 24.8*, ADAM10 inh inactive, ADAM17 inh -227.7, FAS TE block -7.7 and CaV13 FRET inh -10.2.
Screening COc1ccc(C(=O)Nc2ccc(C(=O)OCC(=O)c3cccc4ccccc34)cc2)cc1 returned Arrestin-AP2 inh -17.9, NRP1-CendR mod 32.2*, ADAM10 inh -4.2, ADAM17 inh -2.8, FAS TE block -1.4 and CaV13 FRET inh -19.2.
Screening O=C(c1ccccc1F)N1CCN(C(=O)C(c2ccccc2)c2ccccc2)CC1 returned Arrestin-AP2 inh 18.6, NRP1-CendR mod 21.7*, ADAM10 inh -7.5, ADAM17 inh -3.6, FAS TE block -2.0 and CaV13 FRET inh -2.8.
For CCOC(=O)N1CCN(C(=O)C[C@H]2C[C@@]3(C(=O)OCC)CCCC4=C3N(CCC4)C2=O)CC1 the results were ADAM10 inh 2.7 and ADAM17 inh -1.2.
For COc1ccc(NC(=O)CN(C)CC(=O)Nc2cccc(F)c2)cc1Cl the results were Arrestin-AP2 inh 15.3, NRP1-CendR mod 28.5*, ADAM10 inh -1.1, ADAM17 inh 1.2, FAS TE block 9.3 and CaV13 FRET inh -2.9.

Screening results as filed in PubChem BioAssay.
